Apaf1 inhib: inhibitors of human Apaf-1 apoptosome; O14727; reconstituted apoptosome caspase-3 activity, DEVD-Rh110 fluorescence; inhibition, % at 20 µM; 0.71% of 330,000 active; active = inhibition of at least 40% at 20 µM;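 note: plate controls were DMSO wells for no effect and DEVD-CHO caspase inhibitor wells for full effect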
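Material: reconstituted apoptosome with Apaf-1, cytochrome c, caspase-9, procaspase-3, dATP / Buffer or medium: pH 7.5 Hepes buffer with CHAPS, BSA, DTT / Also added: cytochrome c with DEVD-Rh110 / Schedule: compound with Apaf-1, dATP, procaspase-3 30 min, then 50 min reaction, room temperature / Technique: rhodamine 110 fluorescence at Ex 480/Em 540 nm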
UBC13 polyUb: inhibitors of human UBC13 polyubiquitin chain formation | P61088 | TR-FRET | inhibition, % at 20 µM | 0.47% of 330,000 active | AID 485273; in the data active = inhibition above about 45%, passing the limit was not always enough
Target sequence (P61088 whole entry, looked up): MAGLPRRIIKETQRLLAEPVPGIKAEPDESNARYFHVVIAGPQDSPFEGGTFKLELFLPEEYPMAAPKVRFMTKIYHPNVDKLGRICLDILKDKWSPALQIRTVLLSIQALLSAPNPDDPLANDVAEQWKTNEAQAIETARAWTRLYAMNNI
SENP8 block-1: inhibitors of human SENP8 protease; inhibition, % at 20 µM; recombinant SENP8, Nedd8 substrate fluorescence; Q96LD8; 0.64% of 360,000 active; in the data active = inhibition mostly above about 40%, no sharp cut-off; inactive = mostly below about 27%
Target sequence (Q96LD8 whole entry, looked up): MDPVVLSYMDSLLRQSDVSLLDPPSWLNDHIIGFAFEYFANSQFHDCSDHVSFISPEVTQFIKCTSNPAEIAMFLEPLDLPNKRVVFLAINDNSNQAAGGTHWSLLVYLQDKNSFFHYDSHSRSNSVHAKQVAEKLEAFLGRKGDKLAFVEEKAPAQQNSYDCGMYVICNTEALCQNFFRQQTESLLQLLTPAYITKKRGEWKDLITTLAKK
SENP8 block-2: blocks the human protease SENP8; Q96LD8; purified SENP8, Z-RLRGG-aminoluciferin cleavage, luminescence; inhibition, % at 10 µM; 1.2% of 330,000 active; AID 2540; in the data active = inhibition above about 50%
SENP6 block: blocks the human protease SENP6; Q9GZR1; Recombinant SENP6 catalytic domain, aminoluciferin luminescence; inhibition, % at 10 µM; 1.8% of 330,000 active; AID 2599;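 active = inhibition above about 50% at the single tested dose, limit read from the data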;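 note: plate controls were DMSO wells with enzyme for no effect and DMSO wells lacking enzyme for full effect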
SENP7 inh: blocks the human protease SENP7; Q9BQF6; recombinant SENP7, Z-RLRGG-aminoluciferin luminescence, 40 min; inhibition, % at 5 µM; 1.5% of 330,000 active; AID 434973;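 active = inhibition above about 50% at the single test dose, limit read from the data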;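 note: plate controls were DMSO with enzyme for no effect and no enzyme buffer wells for full effect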
Target sequence (Q9BQF6 706-1050 limits assumed): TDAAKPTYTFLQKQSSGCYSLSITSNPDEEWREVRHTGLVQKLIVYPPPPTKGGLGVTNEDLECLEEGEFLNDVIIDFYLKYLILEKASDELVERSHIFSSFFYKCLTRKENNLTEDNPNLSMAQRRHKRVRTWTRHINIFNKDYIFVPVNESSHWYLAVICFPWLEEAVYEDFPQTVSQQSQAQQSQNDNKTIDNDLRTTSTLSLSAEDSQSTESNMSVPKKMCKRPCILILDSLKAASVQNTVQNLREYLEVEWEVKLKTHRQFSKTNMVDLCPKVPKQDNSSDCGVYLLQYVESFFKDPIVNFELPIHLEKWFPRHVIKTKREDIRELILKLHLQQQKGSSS
SENP8 conf-1: confirmation of human SENP8 protease inhibitors | 40% of 6,200 active | shares compounds with SENP7 inh | Recombinant SENP8, Z-RLRGG-aminoluciferin luminescence, 60 min | AID 488912 | inhibition, % at 12.5 µM;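 active = mean inhibition across replicates above about 50%, limit read from the data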
SENP6 confirm: confirmation of human SENP6 protease inhibitors | shares compounds with SENP7 inh | recombinant SENP6, Z-RLRGG-aminoluciferin luminescence | inhibition, % at 12.5 µM | 58% of 6,200 active | AID 488915
SENP7 confirm: human SENP7 inhibition, confirmed. recombinant SENP7, Z-RLRGG-aminoluciferin luminescence, 40 min. 69% of 6,200 active. shares compounds with SENP7 inh. inhibition, % at 12.5 µM
Casp3 SENP sel: inhibits human caspase-3 in SENP selectivity test; shares compounds with SENP7 inh; purified caspase-3, Z-DEVD-aminoluciferin luminescence, 60 min; inhibition, % at 12.5 µM; 60% of 6,200 active; AID 488918;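 active = mean inhibition above about 50%, limit read from the data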;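 note: plate controls were enzyme with DMSO for no effect and wells without caspase-3 for full effect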
SENP luc ctr: counter-screen for SENP inhibitors: luminescence interference; shares compounds with SENP7 inh; Pre-incubated SENP8/Z-RLRGG-aminoluciferin, luciferase luminescence interference; inhibition, % at 12.5 µM; 39% of 6,200 active;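 active = mean inhibition above about 50% when retested at one dose, limit read from the data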;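 note: plate controls were DMSO wells with completed reaction for no effect and substrate without enzyme for full effect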
Apaf-1 inh conf2: confirmation of Apaf-1 inhibitors | shares compounds with Apaf1 inhib | reconstituted apoptosome, caspase-3 DEVD-Rh110 fluorescence | inhibition, % at 20 µM | 25% of 1,800 active | AID 504614;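 active = mean inhibition of at least 40% at 20 µM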;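 note: plate controls were DMSO wells for no effect and DEVD-CHO caspase inhibitor control wells for full effect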
Rh110 quench: counter-screen for Apaf-1 inhibitors: fluorescence interference; shares compounds with Apaf1 inhib; Rh110 fluorescence interference, quenched caspase reaction; activation (fluorescence interference), % at 20 µM; 1,800 tested, under 10 active; AID 504615;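 active = signal rise of 40% or more at 20 µM, treated as a fluorescence artifact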
Fluor interf inh: Apaf-1 inhibitor counter-screen fluorescence artifact; fluorescence interference counterscreen, Apaf-1 assay format; IC50, µM; AID 588538; shares compounds with Apaf1 inhib; 460 tested, under 10 active; call rule not given here
SENP8 conf-2: SENP8 (human) inhibition, single concentration confirmation; shares compounds with SENP8 block-1; inhibition, % at 25 µM; 15% of 1,400 active; purified SENP8, Nedd8-AMC/pro-Nedd8 cleavage fluorescence, 30 min; AID 624319; in the data active = inhibition mostly above about 39%, no sharp cut-off; inactive = mostly below about 34%
The depositor's hits bear a star. This is a sample that favours compounds with a hit; in the whole collection about 3.1% have one here.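 Rule for the calls, unless noted: active = mean inhibition above about 50% in the one-dose retest (limit read from the data); inactive = the rest.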

What do the screens show for `COc1ccccc1N1C(C)=CC(=C(C#N)c2nc3ccccc3s2)C=C1C`?
Apaf1 inhib: 55.6*; UBC13 polyUb: -14.0; SENP8 block-1: 66.8*; SENP8 block-2: 3.4; SENP6 block: 61.1*; SENP7 inh: 3.6; SENP8 conf-1: 16.4; SENP6 confirm: 21.3; SENP7 confirm: 17.1; Casp3 SENP sel: 9.8; SENP luc ctr: 7.1; Apaf-1 inh conf2: 22.6; Rh110 quench: 1.1; SENP8 conf-2: 41.0

Results for COc1cccc(C(=O)NC(=S)Nc2ccc(N3CCCC3)cc2)c1 ?
Apaf1 inhib: 25.5; UBC13 polyUb: -8.1; SENP8 block-1: 26.6; SENP8 block-2: 11.5; SENP6 block: 19.1; SENP7 inh: -3.1

How did COC(=O)[C@@]12C[C@@H](CC(=O)NCc3ccc(OC)c(OC)c3)C(=O)N(Cc3ccc4c(c3)OCO4)C1=CCC(C)(C)C2 do in these assays?
SENP8 block-1: 18.4

What do the screens show for `CC1=NN(C(N)=S)C(=O)C1N=Nc1ccccc1O` (stereo not drawn)?
Apaf1 inhib: -9.0; UBC13 polyUb: -16.0; SENP8 block-1: 13.3; SENP8 block-2: -3.6; SENP6 block: 7.3; SENP7 inh: -9.1

What do the screens show for `O=C(Nc1nnc(C2CC2)s1)C1COc2ccccc2O1` (stereo not drawn)?
Apaf1 inhib: 6.2; UBC13 polyUb: -4.8; SENP8 block-1: 3.3; SENP8 block-2: 10.3; SENP6 block: 18.4; SENP7 inh: 20.0

What do the screens show for `O=C(CCc1ccccc1)c1c(O)cc(O)cc1O`?
Apaf1 inhib: 1.6; UBC13 polyUb: 5.2; SENP8 block-1: 48.1*; SENP8 block-2: 51.7*; SENP6 block: 62.8*; SENP7 inh: -7.4; SENP8 conf-1: 64.9*; SENP6 confirm: 60.3*; SENP7 confirm: 76.8*; Casp3 SENP sel: 18.6; SENP luc ctr: 67.0*; SENP8 conf-2: 27.8

Results for C=C(C)[C@H]1CC=C(C)/C(=N/NC(=O)CNc2ccccc2OC)C1 ?
Apaf1 inhib: 12.1; UBC13 polyUb: 6.2; SENP8 block-1: 8.3; SENP8 block-2: -10.0; SENP6 block: 5.0; SENP7 inh: -2.4

What do the screens show for `CC1CCN(c2ccc(NC(=O)c3ccc([N+](=O)[O-])o3)cc2)CC1`?
Apaf1 inhib: 8.9; UBC13 polyUb: -14.3; SENP8 block-1: 55.2*; SENP8 block-2: 44.8; SENP6 block: 74.9*; SENP7 inh: 78.4*; SENP8 conf-1: -22.6; SENP6 confirm: -3.1; SENP7 confirm: 6.0; Casp3 SENP sel: 11.0; SENP luc ctr: -3.2; SENP8 conf-2: -1.0

How did O=C(O)c1cc(Cl)c(Cl)cc1C(=O)Nc1cccc2cccnc12 do in these assays?
Apaf1 inhib: 21.5; UBC13 polyUb: -9.3; SENP8 block-1: 61.0*; SENP8 block-2: 11.0; SENP6 block: 44.4; SENP7 inh: 69.0*; SENP8 conf-1: -24.4; SENP6 confirm: -13.6; SENP7 confirm: -3.3; Casp3 SENP sel: -5.6; SENP luc ctr: -5.9; SENP8 conf-2: 9.3

Results for O=C(NNc1cc(N2CCCC2)nc(N2CCCC2)n1)c1ccc([N+](=O)[O-])cc1 ?
Apaf1 inhib: 97.6*; UBC13 polyUb: -73.0; SENP8 block-1: 76.7*; SENP8 block-2: 74.6*; SENP6 block: 91.4*; SENP7 inh: 91.6*; SENP8 conf-1: 18.3; SENP6 confirm: 61.4*; SENP7 confirm: 21.5; Casp3 SENP sel: -0.6; SENP luc ctr: -2.2; Apaf-1 inh conf2: 75.7*; Rh110 quench: 7.8; Fluor interf inh: >100; SENP8 conf-2: 75.0*

What do the screens show for `CC1=CC(=C(C#N)c2nc3ccccc3s2)C=C(C)N1c1ccc(F)cc1`?
Apaf1 inhib: 44.6*; UBC13 polyUb: -20.9; SENP8 block-1: 84.6*; SENP8 block-2: -6.5; SENP6 block: 53.7*; SENP7 inh: 1.1; SENP8 conf-1: 11.9; SENP6 confirm: 14.9; SENP7 confirm: 8.8; Casp3 SENP sel: 4.7; SENP luc ctr: 4.0; Apaf-1 inh conf2: 23.9; Rh110 quench: 0.0; SENP8 conf-2: 26.1

How did O=C(N[C@@H]1CC[C@@H](CCNC(=O)C2CCOCC2)O[C@@H]1CO)c1ccncc1 do in these assays?
SENP8 block-1: 20.9

How did Cc1cccnc1C(NC(=O)C1CCN(Cc2cn(C)c3ccccc23)CC1)c1ccc(Cl)cc1 (stereo not drawn) do in these assays?
SENP8 block-1: 17.4

Results for CCn1c2ccccc2c2nnc(NN)nc21 ?
Apaf1 inhib: 7.8; UBC13 polyUb: -8.4; SENP8 block-1: 32.7; SENP8 block-2: 7.4; SENP6 block: 20.8; SENP7 inh: 7.7

What do the screens show for `NC(=S)NNc1cccc2cccnc12`?
Apaf1 inhib: 76.3*; UBC13 polyUb: -19.8; SENP8 block-1: 51.4*; SENP8 block-2: 48.8; SENP6 block: 91.4*; SENP7 inh: 38.1; SENP8 conf-1: -2.9; SENP6 confirm: 11.6; SENP7 confirm: -4.8; Casp3 SENP sel: 8.0; SENP luc ctr: 3.8; SENP8 conf-2: 65.8*

How did CN(C)c1cc(N/N=C\c2ccccc2)nc(N(C)C)n1 do in these assays?
Apaf1 inhib: 94.8*; UBC13 polyUb: -28.6; SENP8 block-1: 51.2*; SENP8 block-2: 34.3; SENP6 block: 76.5*; SENP7 inh: 71.4*; SENP8 conf-1: 61.2*; SENP6 confirm: 76.2*; SENP7 confirm: 35.7; Casp3 SENP sel: -2.8; SENP luc ctr: 0.9; Apaf-1 inh conf2: 88.6*; Rh110 quench: 6.5; Fluor interf inh: >100; SENP8 conf-2: 69.3*

Results for Cc1ccc(-c2ccc(C(=O)O)c(C)n2)cc1 ?
Apaf1 inhib: -9.0; UBC13 polyUb: 2.3; SENP8 block-1: 10.3; SENP8 block-2: -0.9; SENP6 block: 13.6; SENP7 inh: -3.9

Source: PubChem BioAssay (Sanford-Burnham Center for Chemical Genomics)
